We go through 5 molecules from ChEMBL document CHEMBL3297702, “Improving photodynamic inactivation of bacteria in dentistry: highly effective and fast killing of oral key pathogens with novel tooth-colored type-II photosensitizers” (J Med Chem, 2014).

Series [1] is described as follows: Induction of singlet oxygen generation measured over 20 mins by luminescence assay. In kind it is physicochemical.
Series [2] is described as follows: Photobleaching of the compound irradiated with laser energy at 405 nm for 5 mins. In kind it is physicochemical. Further details: dose or concentration left out as unconfirmed; call rule not given here.
The next series relates to Leishmania infantum. Put plainly: Leishmanicidal activity against amastigote stage of Leishmania infantum MCAN/ES/89/IPZ229/1/89 after 2 hrs by MTT assay. In kind it is functional, organism-based. Particulars: MCAN/ES/89/IPZ229/1/89, 2 h. (In general: Tetrazolium assays rely on reduction of a dye to a coloured formazan, in cell work by metabolically active cells.)
For another series, the system named is Leishmania donovani. The series is described as follows: Leishmanicidal activity against promastigote stage of Leishmania donovani MHOM/SD/00/1S-2D after 2 hrs by MTT assay. Type of series: functional, organism-based.
The test system of series [3] is Enterococcus faecalis. The series is described as follows: Photodynamic inactivation of Enterococcus faecalis ATCC 29212 assessed as reduction of log10 CFU at 100 uM incubated prior to irradiation with 150 j/cm'2 for 120 secs measured after 24 hrs by agar plating method (reference value: <1 no unit). Type of series: functional. In outline:
(§1)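 E. faecalis ATCC 29212, aerobic overnight BHI culture at 37 °C, was harvested at stationary phase and suspended in PBS at 10^7–10^8 bacteria/mL. It was mixed 1:1 with PS to 0–250 µM final, held 10 s, then illuminated (1260 ± 50 mW/cm2) or kept dark. Dilutions were plated on Mueller-Hinton agar, aerobic 37 °C 24 h, CFU counted. Medians of three independent triplicate experiments, referred to untreated controls.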

Series [4] has as its system Enterococcus faecalis. The series is described as follows: Photodynamic inactivation of Enterococcus faecalis ATCC 29212 assessed as reduction of log10 CFU at 1 uM incubated prior to irradiation with 50 j/cm'2 for 40 secs measured after 24 hrs by agar plating method (reference value: <1 no unit). In kind it is functional. The method in brief: as §1
Series [5] can be described thus: Octanol-water partition coefficient, log P of the compound at 1 x 10^-4 mol at room temperature after 10 mins by UV/vis spectroscopic analysis. Type of series: physicochemical.
Series [6] relates to Enterococcus faecalis. Put plainly: Photodynamic inactivation of Enterococcus faecalis ATCC 29212 assessed as reduction of log10 CFU at 10 uM incubated prior to irradiation with 50 j/cm'2 for 40 secs measured after 24 hrs by agar plating method (reference value: <1 no unit). Type of series: functional. The method in brief: as §1
The subject of series [7] is Enterococcus faecalis. The series is described as follows: Photodynamic inactivation of Enterococcus faecalis ATCC 29212 assessed as reduction of log10 CFU at 5 uM incubated prior to irradiation with 50 j/cm'2 for 40 secs measured after 24 hrs by agar plating method (reference value: <1 no unit). Type of series: functional. The method in brief: as §1
In series [8] the test system is Enterococcus faecalis. The series is described as follows: Photodynamic inactivation of Enterococcus faecalis ATCC 29212 assessed as reduction of log10 CFU at 10 uM incubated prior to irradiation with 25 j/cm'2 for 20 secs measured after 24 hrs by agar plating method (reference value: <1 no unit). In kind it is functional. In outline:
as §1

Series [9] concerns Enterococcus faecalis. Put plainly: Photodynamic inactivation of Enterococcus faecalis ATCC 29212 assessed as reduction of log10 CFU at 100 uM incubated prior to irradiation with 50 j/cm'2 for 40 secs measured after 24 hrs by agar plating method (reference value: <1 no unit). Type of series: functional. The method in brief:
as §1

Series [10] deals with Enterococcus faecalis. The series is described as follows: Photodynamic inactivation of Enterococcus faecalis ATCC 29212 assessed as reduction of log10 CFU at 1 uM incubated prior to irradiation with 25 j/cm'2 for 20 secs measured after 24 hrs by agar plating method (reference value: <1 no unit). Type of series: functional. The method in brief: as §1
Series [11] concerns Enterococcus faecalis. The series is described as follows: Photodynamic inactivation of Enterococcus faecalis ATCC 29212 assessed as reduction of log10 CFU at 100 uM incubated prior to irradiation with 25 j/cm'2 for 20 secs measured after 24 hrs by agar plating method (reference value: <1 no unit). In kind it is functional. The method in brief:
as §1

Series [12] concerns Enterococcus faecalis. Put plainly: Toxicity in Enterococcus faecalis ATCC 29212 assessed as reduction of log10 CFU at 1 to 250 uM incubated for 10 secs under dark condition measured after 24 hrs by agar plating method. In kind it is organism-based. The settings on record: in vivo. The method in brief: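 Dark controls. Overnight BHI cultures (EF, SM, AN aerobic; AA anaerobic; 37 °C) were washed into PBS at 10^7–10^8 cells/mL. They were mixed 1:1 with photosensitizer at final 0–250 µM and incubated 10 s, 7.5 min or 15 min, then kept in the dark for 20, 40 or 120 s. Tenfold dilutions were plated: EF on Mueller-Hinton agar, aerobic 24 h; SM on BHI agar, aerobic 48 h; AN on blood agar, aerobic 48 h; AA on BHI agar, anaerobic 48 h; all at 37 °C. CFU were compared with untreated controls; medians of three independent experiments in triplicate.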

The subject of series [13] is Enterococcus faecalis. Put plainly: Photodynamic inactivation of Enterococcus faecalis ATCC 29212 assessed as reduction of log10 CFU at 1 uM incubated prior to irradiation with 150 j/cm'2 for 120 secs measured after 24 hrs by agar plating method (reference value: <1 no unit). In kind it is functional. In outline:
as §1

Series [14] has as its system Enterococcus faecalis. Put plainly: Photodynamic inactivation of Enterococcus faecalis ATCC 29212 assessed as reduction of log10 CFU at 10 uM incubated prior to irradiation with 150 j/cm'2 for 120 secs measured after 24 hrs by agar plating method (reference value: <1 no unit). In kind it is functional. The method in brief: as §1
For series [15], the system named is Enterococcus faecalis. The series is described as follows: Photodynamic inactivation of Enterococcus faecalis ATCC 29212 assessed as reduction of log10 CFU at 5 uM incubated prior to irradiation with 150 j/cm'2 for 120 secs measured after 24 hrs by agar plating method (reference value: <1 no unit). Type of series: functional. The method in brief: as §1
Series [16] concerns Enterococcus faecalis. The series is described as follows: Photodynamic inactivation of Enterococcus faecalis ATCC 29212 assessed as reduction of log10 CFU at 5 uM incubated prior to irradiation with 25 j/cm'2 for 20 secs measured after 24 hrs by agar plating method (reference value: <1 no unit). In kind it is functional. In outline: as §1

One may read the EC50 as the concentration needed to bring the measured effect to its halfway point. `COC1=Cc2cccc3ccc(-c4ccccc4)c(c23)C1=O`: the outcome in [1] was Active. Further, in series [2], the Stability result was “Unstable”. Moreover, the EC50 in the series on Leishmania infantum and in the series with Leishmania donovani was under 60 µg/mL each time.

In general, logP refers to the decadic logarithm of the partition coefficient of the neutral form, usually between octanol and water. In the case of `CC(c1ccccc1)[N+](C)(C)CC1=Cc2cccc3cccc(c23)C1=O.[Cl-]` (stereo unspecified), the log10cfu in the series on Enterococcus faecalis [3] is reported as over 6; in the series on Enterococcus faecalis [4], under 1; in the series on Enterococcus faecalis [6] it was under 3; in the series on Enterococcus faecalis [7] it was under 3; with Enterococcus faecalis [8], under 3; in the series with Enterococcus faecalis [9] it was over 6. The log10cfu in the series on Enterococcus faecalis [10] is given as under 1; with Enterococcus faecalis [11] it was over 6; with Enterococcus faecalis [13], under 3; in the series with Enterococcus faecalis [14], over 6; in the series with Enterococcus faecalis [15], over 6; in the series with Enterococcus faecalis [16] it was under 3. Further, the Activity entry in series [1] is on record as “Active”; in the series on Enterococcus faecalis [12], “Non-toxic”. Also, in series [2], the Stability result was “Unstable”. The logP at 10 min in series [5] was -0.1.

For the molecule `CCCC[N+](C)(C)CC1=Cc2cccc3cccc(c23)C1=O.[Cl-]`, the log10cfu is on record as over 6 in the series on Enterococcus faecalis [3]; under 1 in the series with Enterococcus faecalis [4]; under 3 with Enterococcus faecalis [6]; under 3 with Enterococcus faecalis [7]; under 3 in the series on Enterococcus faecalis [8]; over 6 in the series on Enterococcus faecalis [9]. Besides, the log10cfu is on record as under 1 in the series with Enterococcus faecalis [10]; over 6 with Enterococcus faecalis [11]; under 3 with Enterococcus faecalis [13]; over 6 in the series with Enterococcus faecalis [14]; 3 in the series on Enterococcus faecalis [15]; under 1 in the series on Enterococcus faecalis [16]. Further, the Activity result is “Active” in series [1] and “Non-toxic” in the series on Enterococcus faecalis [12]. In addition, in series [2], the Stability entry is given as “Unstable”. Further, the logP at 10 min in series [5] is -0.8.

Consider `O=C1C(CCl)=Cc2cccc3cccc1c23`, for which the logP at 10 min in series [5] is 1.3.

Consider `O=C1C(O)=Cc2cccc3ccc(-c4ccccc4)c1c23`, for which the result in series [1] was Active. Also, the Stability entry in series [2] is reported as “Unstable”. Further, the EC50 with Leishmania infantum and in the series on Leishmania donovani was under 60 µg/mL each time.
